# RAM inhibit: inhibitors of the yeast RAM network | S. cerevisiae dse1pr::URA3 reporter, 5-FOA growth OD615, 2 d; analog-sensitive cbk1-as2 kinase mutant strain | inhibition, % at 50 µM | hit rate 1.8% among 190,000 | AID 868;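 active = inhibition above a set limit, 3 SD over mean compound inhibition, cut at about 8.4% in these data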;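 also: 0% = DMSO-only wells with no growth and 100% = 10 µM 1-NA-PP1 full growth; inhibition rescues growth on 5-FOA so higher OD means more RAM inhibition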
# Measles CPE: protection of cells from measles virus | Measles virus-infected cells, CPE protection, absorbance | protection (pct of control), % at 4 µM | hit rate 1.5% among 140,000; in the data active = protection mostly above about 24%, no sharp cut-off; inactive = mostly below about 26%
# Yeast growth inh: chemicals that inhibit yeast BB579 growth in restrictive medium (lifespan-shortening candidates). S. cerevisiae BB579 growth, OD615, 48 h. hit rate 0.51% among 140,000. inhibition, % at 10 µM;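 active = inhibition above a set limit, 3 SD over the mean compound inhibition, cut at about 44% in these data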
#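 Assay system – yeast BB579 (DeaD) · Dosing – single compound dose of 10 µM, 0.25% DMSO final · Detection – OD615 turbidity measurement · Buffer or medium – CSMM-D restrictive synthetic medium containing dextrose (glucose) · Benchmarks – positive control amphotericin B 10 µg/mL · Incubation – 48 h exposure, 30 °C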
# Yeast lifespan up: extends the lifespan of yeast; inhibition of the nicotinamide effect, % at 10 µM; S. cerevisiae growth with nicotinamide, OD615; deaD strain in restrictive glucose medium; AID 775; hit rate 0.68% among 130,000;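 active = inhibition above a set limit, placed 3 SD over the median of all compounds, cut at about 26% in these data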;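 also: 0% = nicotinamide-treated wells and 100% = cells grown without nicotinamide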
#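 Material: Modified budding yeast, DeaD strain | Medium: Restrictive glucose medium | Probe or stimulus: 1.5 mM nicotinamide | Dosing: Single dose 10 µM compound, 0.25% DMSO | Times: 48 h at 30 °C | Technique: OD615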
# Phagocyt inh: blocks phagocytosis by macrophages | J774A.1 macrophage IgG-bead phagocytosis, imaging | inhibition, % at 5 µM | hit rate 0.07% among 110,000;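 active = inhibition above the mean of the plate negative controls plus 5 SD, cut at about 13% in these data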;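 also: phagocytic index as fraction of beads internalized from green versus red external bead signal; plate controls were DMSO negative control for no effect and cytochalasin-D positive control for full effect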
# RAM efflux-def: restores 5-FOA growth of efflux-deficient yeast; shares compounds with RAM inhibit; S. cerevisiae efflux-deficient reporter strain, 5-FOA growth OD615, 2 days; max inhibition, %; 1,200 tested, under 10 active; call rule not given here;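 also: plate controls were vehicle for no effect and reference inhibitor for full effect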
# * = called active by the depositor; nt = not tested or not shown. Most compounds without a hit are left out; they make up all but 3.6% or so of the library.
SMILES,RAM inhibit,Measles CPE,Yeast growth inh,Yeast lifespan up,Phagocyt inh,RAM efflux-def
Cc1ccccc1N/C(SCc1ccc(Cl)cc1)=C(/C#N)C(=O)NCc1ccco1,14.7*,26.0,-29.0,4.1,-0.2,5.8
O=C(Nc1cccc(O)c1)C(=O)Nc1ccccn1,3.8,7.8,-22.9,-5.8,nt,nt
Nc1nnc(SCC(=O)c2ccc3c(c2)NC(=O)CO3)s1,1.4,nt,nt,nt,nt,nt
COc1ccc(CCNC(=O)c2ccc(-c3ccc([N+](=O)[O-])cc3Cl)o2)cc1,13.1*,11.0,-6.6,-1.4,-16.4,3.4
Cc1ccc(C)c(NC(=O)c2sc(Cl)nc2-c2ccccc2)c1,15.3*,19.7,-49.4,-11.1,nt,1.5
COc1ccc(OC)c(/C=C/C(=O)OCC(=O)Nc2cccc(Oc3ccccc3)c2)c1,13.5*,9.0,-18.8,4.3,-9.2,3.0
Cc1cc(SC(C)C(=O)Nc2ncc(Cl)cc2Cl)nc2ccccc12 (stereo not given),12.4*,26.3*,-46.4,4.6,-3.8,1.9
O=C(COC(=O)CCCNC(=O)c1ccc(Cl)cc1)Nc1cc(Cl)c(Cl)cc1Cl,42.1*,12.3,-28.8,3.9,-10.1,1.6
CCn1ccnc1CN(C)C(=O)CCc1nnc(CCCc2ccccc2)o1,0.9,nt,nt,nt,nt,nt
CC(C)CNS(=O)(=O)c1ccc(CCC(=O)Nc2cc(Cl)ccc2Oc2ccccc2)cc1,12.5*,2.2,-40.4,-5.3,-0.8,2.7
COc1ccc(CC(=O)Nc2cc3oc4ccccc4c3cc2OC)cc1,12.0*,4.8,-35.1,1.0,2.2,3.2
COc1ccc(/C=C/C(=O)Nc2cc(S(=O)(=O)N3CCCCC3)ccc2N2CCCCC2)cc1OC,11.8*,3.5,-13.7,-0.2,-4.8,13.1
N#CC(c1ccccc1)c1ccc(C(=O)c2ccc(F)cc2)cc1 (stereo not given),6.5,8.2,-86.3,-8.2,-2.0,nt
COc1cccc(-c2nnc(SCC(=O)Nc3ccc(OC)c(OC)c3)n2N)c1,11.7*,4.5,-21.8,-6.6,-0.8,3.2
COc1ccc2c(=O)c(Oc3ccc(C(=O)O)cc3)c(C(F)(F)F)oc2c1,4.0,nt,nt,nt,nt,nt
O=C(CCn1c(=O)c2sccc2n(CC(=O)OCc2ccccc2)c1=O)NCc1ccco1,3.3,4.9,-23.7,-3.1,-4.0,nt
COc1cccc(/C=C(/C(=O)OCC(=O)NC2CCCCCCC2)c2ccccc2)c1,12.6*,7.0,-37.3,2.3,nt,4.9
O=C(NN1CCOCC1)c1cc(-c2ccccc2)nc2ccccc12,0.9,7.6,-20.4,4.3,0.4,nt
COc1ccc(NC(=O)C(=S)NC2CCCCC2)cc1,2.2,nt,nt,nt,nt,nt
COc1ccc(/C=N/OCC(=O)NC(c2ccccc2)c2ccccc2)c(OC)c1,12.0*,24.8,-18.1,3.5,-2.5,3.2
O=C(O)C(Cc1ccccc1)N1C(=O)/C(=C/c2cccs2)SC1=S (stereo not given),15.5*,nt,nt,nt,nt,1.7
CCOC(=O)c1c(-c2cccs2)csc1NC(=O)COC(=O)c1c(C)noc1C,11.5*,17.6,-36.8,-8.4,0.2,2.4
CCOc1ccc(-c2nnc3ccc(SCc4ccc(C(=O)OC)o4)nn23)cc1,11.9*,9.8,-30.1,-8.0,-0.2,1.1
COc1ccccc1-c1ccc(SCc2ccc([N+](=O)[O-])cc2)nn1,14.3*,nt,nt,nt,nt,3.3
COc1ccc(/C=C/C(=O)c2c(O)c(OC)c3occc3c2OC)cc1,12.2*,nt,nt,nt,nt,3.5
SMILES,RAM inhibit,Measles CPE,Yeast growth inh,Yeast lifespan up,Phagocyt inh,RAM efflux-def
COc1ccc(CCN2C(=O)NC(NS(=O)(=O)c3ccc(N)cc3)(C(F)(F)F)C2=O)cc1OC (stereo not given),2.0,14.5,5.2,-3.1,-4.5,nt
COc1nc(-c2ccccc2)ccc1-c1noc(COc2ccccc2)n1,13.2*,25.0,-12.5,-5.0,-0.7,3.6
S=C(Nc1ccccc1)Nc1ccc(Cl)cc1Cl,-0.9,15.2,-12.3,-7.0,0.3,nt
Cc1ccc(S(=O)(=O)N(CCC(=O)Nc2ccc(OC(F)(F)F)cc2)c2ccccc2)cc1,16.0*,3.0,13.9,-1.9,-2.2,2.1
CC(=O)c1ccc(N(C(=O)CS(=O)CC(=O)Nc2ccc(F)cc2)C(C(=O)NC2CCCCC2)c2cccs2)cc1 (stereo not given),17.9*,5.0,-35.2,16.9,-0.3,2.4
CC1CCc2nc(NC(=O)Nc3ccc4c(c3)OCO4)sc2C1 (stereo not given),22.8*,11.4,-26.9,-3.4,-7.8,1.9
N#Cc1ccc(-c2cccnc2)nc1SCc1ccc(Cl)c(Cl)c1,13.3*,6.2,-48.2,3.3,-15.1,11.1
Cc1ccc(C)n1-c1ccccc1N1CCCCC1,0.8,nt,nt,nt,nt,nt
COCC(C)n1c(SCc2ccc(OC)c(F)c2)nc2ccccc2c1=O (stereo not given),14.2*,nt,nt,nt,nt,1.7
CCN(CC(O)CON=C1c2ccccc2-c2ccccc21)S(=O)(=O)c1ccc(Cl)cc1 (stereo not given),20.1*,34.7,-20.2,8.1,-16.3,4.0
N#Cc1c(-c2ccccc2Cl)cc(-c2ccccc2)nc1Br,4.3,6.0,0.2,-3.6,19.0,nt
COCCN1CCn2c(nc3cc(NC(=O)c4cccs4)ccc32)C1,1.1,3.4,-86.7,8.5,0.8,nt
COc1ccccc1/C=C(/C(=O)OCC(=O)Nc1ccccc1C(C)C)c1ccccc1,11.9*,27.3,-45.6,3.1,-2.4,2.6
N#Cc1cc(-c2ccc(Cl)cc2)cnc1Sc1ccc(F)cc1,11.5*,13.1,-52.5,-1.5,nt,1.8
Cc1ccc(S(=O)(=O)Nc2ccc(NC(=O)CN3CCCCC3)cc2)cc1,0.8,3.6,-8.0,-16.2,-0.1,nt
C=C(C)CNC(=O)CCc1nnc(Cc2cccc(C(F)(F)F)c2)o1,0.9,nt,nt,nt,nt,nt
C=CCc1cccc(/C=N/NC(=O)C(C)Nc2ccc(C)cc2)c1O (stereo not given),16.1*,13.6,7.3,0.9,-2.6,1.3
COc1ccc(-c2ccc(-c3noc(-c4ccccc4)n3)c(OC)n2)cc1,13.2*,5.5,-47.2,-6.8,-0.2,5.2
CCc1c(C)sc(NC(=O)c2ccccc2[N+](=O)[O-])c1C(N)=O,0.0,9.2,-35.0,-4.9,-2.2,nt
CC(C)c1ccc(CNC(=O)CSCC(=O)Nc2ccc3ccccc3c2)cc1,13.1*,-1.1,-29.7,-2.8,4.6,1.4
Cc1c(NS(=O)(=O)c2cc(NC(=O)CCN3CCCC(C)C3)ccc2Cl)c(=O)n(-c2ccccc2)n1C (stereo not given),0.8,nt,nt,nt,nt,nt
CCCc1nn(C)c(C(=O)Nc2ccccc2)c1Cl,2.9,6.0,-10.6,-7.3,-8.5,nt
O=[N+]([O-])c1ccccc1-c1ccc(/C=N/n2cnnc2)o1,0.2,5.1,-14.7,-6.1,nt,nt
CC(=O)N/C(=C/c1ccc2c(c1)OCO2)C(=O)Nc1ccccc1,0.6,6.2,-7.9,-0.8,-11.0,nt
COc1ccc(N2CCN(c3oc(COc4ccccc4Cl)nc3C#N)CC2)cc1,7.3,1.3,-18.1,-4.1,-1.7,nt

# Assay outcomes as filed in PubChem BioAssay.
